Screening results as filed in PubChem.
DDE Tn6 FP inh: disrupts Tn6 cyclic peptide binding to fibrin D-Dimer-E complex; P02675; Fibrin DD(E) TRITC-Tn6 fluorescence polarization displacement; inhibition, % at 8.3 µM; hit rate 0.21% among 370,000; AID 720509;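 active = inhibition above a per-campaign cutoff: mean of compounds within control limits plus 3 SD, cut at about 15% in these data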;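 also: 0% = median of all compound wells on the plate and 100% = blocking peptide control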
Target sequence (P02675 whole entry, looked up): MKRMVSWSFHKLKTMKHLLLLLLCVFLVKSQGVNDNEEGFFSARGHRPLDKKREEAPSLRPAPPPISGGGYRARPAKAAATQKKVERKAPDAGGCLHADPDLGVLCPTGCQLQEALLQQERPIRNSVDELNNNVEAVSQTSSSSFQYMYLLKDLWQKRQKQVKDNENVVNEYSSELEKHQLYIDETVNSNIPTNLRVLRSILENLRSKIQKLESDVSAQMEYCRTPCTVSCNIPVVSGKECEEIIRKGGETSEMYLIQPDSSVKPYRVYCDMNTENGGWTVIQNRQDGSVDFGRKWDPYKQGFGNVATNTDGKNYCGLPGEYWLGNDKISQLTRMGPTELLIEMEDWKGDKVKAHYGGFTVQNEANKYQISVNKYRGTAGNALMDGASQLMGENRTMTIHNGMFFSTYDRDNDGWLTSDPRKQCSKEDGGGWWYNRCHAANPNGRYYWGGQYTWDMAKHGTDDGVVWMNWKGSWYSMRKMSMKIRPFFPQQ
DDE Tn7 FP inh: DD(E)-Tn7 binding inhibition, primary FP screen. FP displacement of FITC-Tn7 peptide from fibrin DD(E); 0% = median of compound wells per plate. AID 720508. hit rate 0.13% among 370,000. P02675. inhibition, % at 8.3 µM;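 active = inhibition above the mean of compounds falling within the control limits plus 3 SD of them, cut at about 14% in these data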;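 also: 0% = plate median of compound wells and 100% = 10 µM Aha-Tn7 peptide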
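Assay system: human fibrin DD(E). Input: DD(E) 2 µM final. Medium: Tris buffer with calcium and detergent, pH 7.8. Compound dosing: single point at 8.3 µM. Timing: 10 min plus 3 h, room temperature. Technique: fluorescence polarization of the labelled Tn7 tracer. Read-out: percent inhibition. Replicates: singlicate testing.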
PKA-R1A activ: activators of PKA-R1A complex; hit rate 0.083% among 340,000; PKA-R1A dissociation, Cy5-IP20 fluorescence polarization; scaled: DMSO 0%, 113 µM cGMP 100%; activation, % at 11.4 µM; P00514+P68181; AID 504707;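 active = percent activation above the mean of all tested compounds plus 3 SD, cut at about 19% in these data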;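 also: higher means more PKAc released from R1A so a rise in polarization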
Neddylation inh: cullin neddylation inhibition; P61081+Q13564; inhibition, % at 25 µM; hit rate 0.58% among 360,000; TR-FRET cullin neddylation, biochemical; in the data active = inhibition above about 36%
PKA-R2B act: activators of human PKA-R2B complex; activation, % at 11.4 µM; P22694+P31323; PKA-R2B holoenzyme dissociation, Cy5-IP20 fluorescence polarization; R2B truncated from residue 108, S112A mutant; 0% DMSO only, 100% 113 µM cGMP; hit rate 0.079% among 340,000; AID 504700;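 active = activation above a cutoff set at the mean over all compounds plus 3 SD, cut at about 18% in these data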;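 also: higher means more holoenzyme dissociation and a rise in polarization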
Neddyl inh conf: cullin neddylation inhibition, confirmation | shares compounds with Neddylation inh | TR-FRET cullin neddylation biochemical assay | calls only at 25 µM | hit rate 13% among 1,800; in the data active = inhibition above about 40%;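 also: neddylation substrate is the cullin 1 ring ligase complex with SKP2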
* hit, by the source's call; i = inactive; . = no result shown; + = active, no number. Sampled rows, rich in hits. Any-hit rate of the full collection: about 1%.

SMILES	DDE Tn6 FP inh	DDE Tn7 FP inh	PKA-R1A activ	Neddylation inh	PKA-R2B act	Neddyl inh conf
Cc1cccc(C)c1NC(=O)C(c1ccncc1)n1c(=O)c(-c2ccccc2)nc2ccccc21 (stereo unspecified)	2	5	.	62*	.	+
Cc1ccc(C(C(=O)NCC2CCCO2)N(C(=O)c2snc(C(N)=O)c2N)c2ccc(F)cc2)o1 (stereo unspecified)	-3	7	-10	53*	0	+
COC(=O)[C@]12C[C@H](CC(=O)NCc3cccs3)C(=O)N(CCC3=CCCCC3)C1=C[C@H](C1CCCC1)O[C@@H]2C	-2	-10	.	.	.	.
CN(c1ccccc1)S(=O)(=O)c1cccc(NC(=O)C2=NN(c3ccccc3)C(=O)CC2)c1	-4	3	4	45*	8	i
O=C1c2ccccc2NC(c2ccc(O)c(O)c2)N1c1ccccc1Cl (stereo unspecified)	-3	-1	-9	50*	0	.
CC(=NNc1cc(C)c2cc(C)ccc2n1)c1ccccn1	5	-2	.	.	.	.
O=C(NCc1ccccc1Cl)c1cnn2cccnc12	-1	-2	-6	39*	-9	i
C[C@H](CO)N1C[C@H](C)[C@@H](CN(C)S(=O)(=O)c2cccs2)Oc2ccc(NC(=O)Nc3ccccc3)cc2C1=O	-6	0	-1	-9	-1	.
O=C(c1cc(N2CCCCC2)nc2ccccc12)N1CCOCC1	3	-4	-12	43*	8	i
O=C1NC(c2cccs2)Nc2sc3c(c21)CCCC3 (stereo unspecified)	3	-2	1	44*	2	i
CC1Cc2c([nH]c3ccccc23)C(=O)N1 (stereo unspecified)	0	-2	4	50*	-3	.
C=CCn1c(N2CCCC2)nc2c1c(=O)[nH]c(=O)n2C	6	1	2	-5	-3	.
CC(=O)Nc1ccc2nc(-c3ccccc3)cn2c1	-2	-1	1	44*	-1	i
CC1(C)C2CCC1(CS(=O)(=O)NC1CCCC1)C(=O)C2 (stereo unspecified)	-1	-2	3	43*	8	i
O=[n+]1cc(-c2cc3ccccc3o2)n([O-])c2c1CCCC2	-2	-5	-5	44*	11	i
CNc1cncc(C(=O)O)c1	-3	-8	-5	40*	1	.
COc1ccc(CNC2CCCCC2C)c(OC)c1 (stereo unspecified)	.	.	12	43*	9	.
CCOC(=O)[C@@]12CCCC=C1N(CCc1ccc(Cl)cc1)C(=O)[C@H]2CC(=O)NCC12CC3CC(CC(C3)C1)C2	4	2	.	.	.	.
O=c1ccc2cc3c(-c4ccccc4)coc3cc2o1	-5	-9	1	46*	-2	i
COc1ccc(-c2cc(NCc3ccccn3)n3ncnc3n2)cc1	-1	2	-8	37*	-5	i
COc1cc(/C=C/C(=O)N(C)CC(=O)Nc2ccccc2SC)cc(OC)c1OC	-1	0	-2	41*	-9	i
C=CCn1c(-c2ccccc2)n[nH]c1=S	1	0	7	15	7	.
O=C(O)Cn1c(=O)c(-c2ccccc2)nc2ccccc21	3	-6	8	55*	2	.
CC(=O)N1c2cc(S(=O)(=O)Nc3c(C)n(C)n(-c4ccccc4)c3=O)c(Br)cc2CC1C (stereo unspecified)	-5	-7	.	.	.	.
C[C@H](CO)N1C[C@H](C)[C@@H](CN(C)C(=O)NC2CCCCC2)OCc2cn(nn2)CCCC1=O	-1	5	.	.	.	.
SMILES	DDE Tn6 FP inh	DDE Tn7 FP inh	PKA-R1A activ	Neddylation inh	PKA-R2B act	Neddyl inh conf
CCCNC(=O)c1sc2c(c1C(=O)Nc1ccccn1)CCCC2	-1	-1	7	44*	-7	i
CN(C)c1cccc(C(=O)NCCCSc2ccccc2)c1	-8	-6	-7	49*	8	.
Oc1ccc2c(c1)OCC1(O)Cc3cc(O)c(O)cc3C21 (stereo unspecified)	+	28*	-8	6	3	.
CCCN1CCN(C(c2cc3cc(OCC)ccc3[nH]c2=O)c2nnnn2C2CCCCC2)CC1 (stereo unspecified)	-4	-2	-5	45*	-2	.
CC1(C)Cc2c(C#N)c(NCC3CCCO3)nc(-c3ccco3)c2CO1 (stereo unspecified)	-1	0	-5	49*	-4	.
CN1/C(=C\C=O)C(C)(C)c2ccccc21	-2	4	8	3	-3	.
COc1cc(C)c(C(=O)Oc2cc(C)c(C(=O)O)c(O)c2C)c(O)c1C	-2	1	-4	7	6	.
CCC1(c2ccccc2)NC(=O)N(CC(=O)Nc2ccc3c(c2)CCC3)C1=O (stereo unspecified)	-4	-1	7	-7	2	.
C=CCN(CC#CC(=C)C)CC1CC1	0	1	.	.	.	.
COc1ccc(NC(=O)/C(C#N)=C/c2cccnc2)c(OC)c1	9	-1	7	-2	6	.
CN(C(=O)CCc1cn(C)c2ccccc12)c1ccc(Oc2cccnc2)cc1	1	1	.	.	.	.
CC(Oc1ccccc1)C(=O)Nc1cccc(-c2nc3ccccc3[nH]2)c1 (stereo unspecified)	-13	-2	-1	39*	4	i
COc1ccc(-c2cc(C(=O)N(C)CC(=O)Nc3ccccc3Br)c3ccccc3n2)cc1OC	0	3	0	47*	-6	+
CC1=CC2C3C(=O)N(c4ccccc4)C(=O)C3C1C(=O)C2(O)C(C)C (stereo unspecified)	-1	4	.	.	.	.
Cc1ccccc1CNC1CCC12CCC(c1ccccc1)CC2 (stereo unspecified)	3	1	.	.	.	.
C=CCNC(=O)c1ccc(-c2nc(-c3ccccc3)cs2)cc1	-1	3	-7	-2	4	.
O=C(Nc1cc(Cl)cc(Cl)c1)c1coc(=O)c(Br)c1	-1	-9	-8	40*	-1	i
OC(c1ccc(F)cc1)c1ncc(-c2cccc3ccccc23)[nH]1 (stereo unspecified)	3	-1	.	40*	.	i
COc1cc(/C=C/C(=O)NCc2ccccn2)cc(OC)c1OC	0	8	5	44*	-18	i
O=C(NC1CCCC1)c1cc2c(=O)n3ccccc3nc2s1	4	4	11	.	-2	.
CCOc1ccc(-n2c(O)c(/C=N/NC(=O)C3COc4ccccc4O3)c3ccccc3c2=O)cc1 (stereo unspecified)	-6	2	1	42*	1	i
CCOC(=O)[C@@]12CCC3=C1N(CCC3)C(=O)[C@H](CC(=O)N1CCOCC1)C2	4	10	.	.	.	.
